Results collected from several papers.
Protocols differ between the studies behind these lines.
CTSV: Cathepsin L2 (CTSV, Homo sapiens, UniProt O60911)
PKN1: Serine/threonine-protein kinase N1 (PKN1, Homo sapiens, UniProt Q16512)
NUAK2: NUAK family SNF1-like kinase 2 (NUAK2, Homo sapiens, UniProt Q9H093)

Nc1ncc(-c2nc(N3CCOCC3)nc(N3CCOCC3)n2)c(C(F)F)n1  remaining binding (Ribosomal protein S6 kinase alpha-6, N-terminal kinase domain (RPS6KA6, Homo sapiens, UniProt Q9UK32); binding, competition with immobilised ligand; 10 µM): 48%
N=C(N)c1ccc2cc(OC(=O)c3ccc(N=C(N)N)cc3)ccc2c1  inhibition (CTSV; enzyme activity, inhibitor; 10 µM): 27%
CC(=O)c1c(O)c(C)c(O)c(Cc2c(O)c3c(c(C(=O)/C=C/c4ccccc4)c2O)OC(C)(C)C=C3)c1O  activity vs control (PKN1; enzyme activity, inhibitor; 1 µM): 84%
COc1ncccc1-c1cnn2ccc(N3CCN(C(=O)OC(C)C)CC3)nc12  remaining binding (NUAK2; binding, competition with immobilised ligand; 1 µM): 100%
CC(C)C[C@H](NC(=O)[C@H]1O[C@@H]1C(=O)O)C(=O)NCCCCN=C(N)N  inhibition (CTSV; enzyme activity, inhibitor; 50 nM): 57%
O=c1[nH]c2ccccc2n1C1CCN(Cc2ccc(-c3nc4cc5nc[nH]c5cc4nc3-c3ccccc3)cc2)CC1  activity vs control (PKN1; enzyme activity, inhibitor; 1 µM): 77%
Cc1nn(C)cc1-c1nc2c(N3CCN(Cc4ccc(Cl)cc4)CC3)c(Cl)cnc2[nH]1  remaining binding (NUAK2; binding, competition with immobilised ligand; 1 µM): 32%
COC[C@H]1OC(=O)c2coc3c2[C@@]1(C)C1=C(C3=O)[C@@H]2CCC(=O)[C@@]2(C)C[C@H]1OC(C)=O  activity vs control (PKN1; enzyme activity, inhibitor; 1 µM): 111%
CN(C)C(=O)COC(=O)Cc1ccc(OC(=O)c2ccc(NC(=N)N)cc2)cc1  inhibition (Matrix metalloproteinase-9 (MMP9, Homo sapiens, UniProt P14780, Q279R); enzyme activity, inhibitor; 10 µM): 8%
